Test results reported in ChEMBL document CHEMBL3745659, “Synthesis and Characterization of 4,11-Diaminoanthra[2,3-b]furan-5,10-diones: Tumor Cell Apoptosis through tNOX-Modulated NAD(+)/NADH Ratio and SIRT1” (J Med Chem, 2015).
Active and inactive are the calls of the source. The rule behind the calls is not given here.

What was measured:
[1] = target: T1, NAD-dependent protein deacetylase sirtuin-1 (Homo sapiens) (UniProt Q96EB6); assay: Inhibition of human recombinant SIRT1 deacetylase activity using Arg-His-Lys-Lys(epsilon-acetyl)-AMC as substrate incubated for 45 mins by fluorescence analysis
T1 sequence (whole entry): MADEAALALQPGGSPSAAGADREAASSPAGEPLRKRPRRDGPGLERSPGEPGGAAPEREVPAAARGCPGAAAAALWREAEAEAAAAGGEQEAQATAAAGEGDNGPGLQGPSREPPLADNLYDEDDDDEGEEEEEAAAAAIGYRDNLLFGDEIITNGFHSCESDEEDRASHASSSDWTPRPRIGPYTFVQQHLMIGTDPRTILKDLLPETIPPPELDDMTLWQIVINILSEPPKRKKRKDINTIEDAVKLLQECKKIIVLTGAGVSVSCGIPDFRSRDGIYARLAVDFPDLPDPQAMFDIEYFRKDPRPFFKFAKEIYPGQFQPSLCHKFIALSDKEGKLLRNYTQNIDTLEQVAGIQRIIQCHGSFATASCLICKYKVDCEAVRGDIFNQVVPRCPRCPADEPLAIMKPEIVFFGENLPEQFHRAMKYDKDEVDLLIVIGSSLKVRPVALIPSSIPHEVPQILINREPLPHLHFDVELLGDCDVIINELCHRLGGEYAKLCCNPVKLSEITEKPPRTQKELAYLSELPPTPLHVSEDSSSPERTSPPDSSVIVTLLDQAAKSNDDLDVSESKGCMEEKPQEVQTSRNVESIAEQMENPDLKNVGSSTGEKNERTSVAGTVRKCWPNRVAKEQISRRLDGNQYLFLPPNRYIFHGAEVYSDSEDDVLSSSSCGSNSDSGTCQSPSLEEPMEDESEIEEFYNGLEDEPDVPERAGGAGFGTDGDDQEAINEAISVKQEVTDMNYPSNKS

CCRF-CEM = assay: Antiproliferative activity against human CEM cells after 72 hrs by MTT assay; format: functional, cell-based
HeLa = assay: Antiproliferative activity against human HeLa cells after 72 hrs by MTT assay; format: functional, cell-based
[2] = Antiproliferative activity against human HCT116 cells after 72 hrs by MTT assay; format: functional, cell-based; details: HCT-116, 72 h
K562 [3] = assay: Antiproliferative activity against human K562 cells after 72 hrs by MTT assay; format: functional, cell-based; details: K562, 72 h
[4] = Antiproliferative activity against human K562/4 cells after 72 hrs by MTT assay; format: functional, cell-based; details: K562/4, 72 h
[5] = target: T2, DNA topoisomerase 1 (Homo sapiens) (UniProt P11387); assay: Inhibition of Top1 (unknown origin)-mediated relaxation of pBR322 DNA at 0.5 to 10 uM incubated for 30 mins by ethidium bromide staining-based gel electrophoresis assay
T2 sequence (whole entry): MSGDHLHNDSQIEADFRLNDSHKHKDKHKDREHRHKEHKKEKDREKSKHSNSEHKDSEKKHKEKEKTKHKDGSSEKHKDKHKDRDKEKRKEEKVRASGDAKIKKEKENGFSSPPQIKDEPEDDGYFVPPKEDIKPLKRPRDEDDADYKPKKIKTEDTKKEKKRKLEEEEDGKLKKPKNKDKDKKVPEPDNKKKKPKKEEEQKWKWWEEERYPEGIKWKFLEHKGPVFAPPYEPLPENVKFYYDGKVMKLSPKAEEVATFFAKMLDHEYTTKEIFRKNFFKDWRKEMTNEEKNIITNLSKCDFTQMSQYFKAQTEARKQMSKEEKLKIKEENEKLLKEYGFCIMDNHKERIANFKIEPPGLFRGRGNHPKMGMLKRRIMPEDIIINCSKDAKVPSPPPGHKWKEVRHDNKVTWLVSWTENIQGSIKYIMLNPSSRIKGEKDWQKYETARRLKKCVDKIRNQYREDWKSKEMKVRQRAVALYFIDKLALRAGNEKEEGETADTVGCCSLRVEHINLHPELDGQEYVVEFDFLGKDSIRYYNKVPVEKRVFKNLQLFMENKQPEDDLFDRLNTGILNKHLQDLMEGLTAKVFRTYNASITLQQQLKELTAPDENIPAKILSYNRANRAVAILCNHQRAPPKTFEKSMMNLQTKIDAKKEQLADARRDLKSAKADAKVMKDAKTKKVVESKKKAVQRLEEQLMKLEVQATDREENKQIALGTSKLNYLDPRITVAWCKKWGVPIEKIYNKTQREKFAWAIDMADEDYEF
Method in brief: (§1)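 Supercoiled pBR322 plasmid treated with Top1 without drug or with compound at 0.5, 2.5 or 10 µM; camptothecin as reference; relaxation assessed by gel electrophoresis.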

AGS [6] = assay: Induction of apoptosis in human AGS cells after 24 hrs by annexin V-FITC staining-based flow cytometric analysis; format: functional, cell-based
Method in brief: (§2)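 AGS cells exposed to compound for 24 h; Annexin V-FITC staining and flow cytometry used to give percentage of apoptotic cells; mean ± S.E. from at least three independent experiments.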

AGS [7] = assay: Induction of apoptosis in human AGS cells assessed as necrotic cells at 10 uM after 24 hrs by annexin V-FITC staining-based flow cytometric analysis (Rvb=1.1%); format: functional
AGS [8] = assay: Induction of apoptosis in human AGS cells assessed as late apoptotic cells at 10 uM after 24 hrs by annexin V-FITC staining-based flow cytometric analysis (Rvb=5.5%); format: functional; method in brief: as §2
AGS [9] = assay: Induction of apoptosis in human AGS cells assessed as early apoptotic cells at 10 uM after 24 hrs by annexin V-FITC staining-based flow cytometric analysis (Rvb=9.8%); format: functional; method in brief: as §2
AGS [10] = assay: Induction of apoptosis in human AGS cells assessed as viable cells at 10 uM after 24 hrs by annexin V-FITC staining-based flow cytometric analysis (Rvb=83.7%); format: functional; method in brief: as §2
AGS [11] = assay: Upregulation of phosphorylated p53 level in human AGS cells at 1 and 5 uM after 24 hrs by Western blot analysis; format: functional, cell-based
AGS [12] = assay: Downregulation of Bid protein level in human AGS cells after 24 hrs by Western blot analysis; format: functional, cell-based
AGS [13] = assay: Upregulation of caspase3-directed PARP cleavage in human AGS cells at 1 to 5 uM after 24 hrs by Western blot analysis; format: functional, cell-based
K562 [14] = assay: Resistance index, ratio of IC50 for human K562/4 cells to IC50 for human K562 cells; format: functional
[15] = target: T1, NAD-dependent protein deacetylase sirtuin-1 (Homo sapiens); assay: Inhibition of human recombinant SIRT1 deacetylase activity using Arg-His-Lys-Lys(epsilon-acetyl)-AMC as substrate at 5 uM incubated for 45 mins by fluorescence analysis
AGS [16] = assay: Downregulation of tNOX protein level in human AGS cells at 1 and 5 uM after 24 hrs by Western blot analysis; format: functional, cell-based
L1210 = assay: Antiproliferative activity against mouse L1210 cells after 72 hrs by MTT assay; details: L1210, 72 h
[17] = Drug uptake in human K562/4 cells at 3 uM incubated for 2 hrs in presence of verapamil by flow cytometric analysis; format: ADME, cell-based; details: k562/4, 2 h
Method in brief: (§3)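 K562 and K562/4 cells incubated 2 h with 3 µM compound; uptake measured by flow cytometry as ratios (arbitrary units) of mean fluorescence channels of the histograms; verapamil (10 µM), a Pgp transport blocker, added 30 min before compound where used.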

K562 [18] = assay: Drug uptake in human K562 cells at 3 uM incubated for 2 hrs in presence of verapamil by flow cytometric analysis; format: ADME, cell-based; details: k562, 2 h; method in brief: as §3
[19] = Drug uptake in human K562/4 cells at 3 uM incubated for 2 hrs by flow cytometric analysis; format: ADME, cell-based; details: k562/4, 2 h; method in brief: as §3
AGS [20] = assay: Downregulation of tNOX protein level in human AGS cells at 0.1 to 0.5 uM after 24 hrs by Western blot analysis; format: functional, cell-based
[21] = target: T2, DNA topoisomerase 1 (Homo sapiens); assay: Inhibition of Top1 (unknown origin)-mediated relaxation of pBR322 DNA at 2.5 uM incubated for 30 mins by ethidium bromide staining-based gel electrophoresis assay; method in brief: as §1
[22] = target: T2, DNA topoisomerase 1 (Homo sapiens); assay: Inhibition of Top1 (unknown origin)-mediated relaxation of pBR322 DNA at 0.5 uM incubated for 30 mins by ethidium bromide staining-based gel electrophoresis assay; method in brief: as §1
AGS [23] = assay: Induction of apoptosis in human AGS cells assessed as necrotic cells at 5 uM after 24 hrs by annexin V-FITC staining-based flow cytometric analysis (Rvb=1.1%); format: functional
AGS [24] = assay: Induction of apoptosis in human AGS cells assessed as late apoptotic cells at 5 uM after 24 hrs by annexin V-FITC staining-based flow cytometric analysis (Rvb=5.5%); format: functional; method in brief: as §2
AGS [25] = assay: Induction of apoptosis in human AGS cells assessed as early apoptotic cells at 5 uM after 24 hrs by annexin V-FITC staining-based flow cytometric analysis (Rvb=9.8%); format: functional; method in brief: as §2
AGS [26] = assay: Induction of apoptosis in human AGS cells assessed as viable cells at 5 uM after 24 hrs by annexin V-FITC staining-based flow cytometric analysis (Rvb=83.7%); format: functional; details: read-out: Activity; method in brief: as §2
AGS [27] = assay: Upregulation of total p53 level in human AGS cells at 1 and 5 uM after 24 hrs by Western blot analysis; format: cell-based
AGS [28] = assay: Upregulation of caspase3-directed PARP cleavage in human AGS cells at 5 uM after 24 hrs by Western blot analysis; format: functional, cell-based
AGS [29] = assay: Increase in intracellular NAD+/NADH ratio in human AGS cells at 5 uM incubated for 5 mins; format: functional, cell-based
AGS [30] = assay: Upregulation of acetylated p53 level in human AGS cells at 1 and 5 uM after 24 hrs by Western blot analysis; format: functional, cell-based
AGS [31] = assay: Downregulation of SIRT1 protein level in human AGS cells at 1 and 5 uM after 24 after 24 hrs by Western blot analysis; format: functional, cell-based
[32] = target: DNA topoisomerase 2-alpha (Homo sapiens) (UniProt P11388); assay: Inhibition of Top2 (unknown origin)-mediated relaxation of pBR322 DNA at 0.1 to 2.5 uM incubated for 30 mins by ethidium bromide staining-based gel electrophoresis assay
Chain of DNA topoisomerase 2-alpha (Homo sapiens) (P11388 whole entry): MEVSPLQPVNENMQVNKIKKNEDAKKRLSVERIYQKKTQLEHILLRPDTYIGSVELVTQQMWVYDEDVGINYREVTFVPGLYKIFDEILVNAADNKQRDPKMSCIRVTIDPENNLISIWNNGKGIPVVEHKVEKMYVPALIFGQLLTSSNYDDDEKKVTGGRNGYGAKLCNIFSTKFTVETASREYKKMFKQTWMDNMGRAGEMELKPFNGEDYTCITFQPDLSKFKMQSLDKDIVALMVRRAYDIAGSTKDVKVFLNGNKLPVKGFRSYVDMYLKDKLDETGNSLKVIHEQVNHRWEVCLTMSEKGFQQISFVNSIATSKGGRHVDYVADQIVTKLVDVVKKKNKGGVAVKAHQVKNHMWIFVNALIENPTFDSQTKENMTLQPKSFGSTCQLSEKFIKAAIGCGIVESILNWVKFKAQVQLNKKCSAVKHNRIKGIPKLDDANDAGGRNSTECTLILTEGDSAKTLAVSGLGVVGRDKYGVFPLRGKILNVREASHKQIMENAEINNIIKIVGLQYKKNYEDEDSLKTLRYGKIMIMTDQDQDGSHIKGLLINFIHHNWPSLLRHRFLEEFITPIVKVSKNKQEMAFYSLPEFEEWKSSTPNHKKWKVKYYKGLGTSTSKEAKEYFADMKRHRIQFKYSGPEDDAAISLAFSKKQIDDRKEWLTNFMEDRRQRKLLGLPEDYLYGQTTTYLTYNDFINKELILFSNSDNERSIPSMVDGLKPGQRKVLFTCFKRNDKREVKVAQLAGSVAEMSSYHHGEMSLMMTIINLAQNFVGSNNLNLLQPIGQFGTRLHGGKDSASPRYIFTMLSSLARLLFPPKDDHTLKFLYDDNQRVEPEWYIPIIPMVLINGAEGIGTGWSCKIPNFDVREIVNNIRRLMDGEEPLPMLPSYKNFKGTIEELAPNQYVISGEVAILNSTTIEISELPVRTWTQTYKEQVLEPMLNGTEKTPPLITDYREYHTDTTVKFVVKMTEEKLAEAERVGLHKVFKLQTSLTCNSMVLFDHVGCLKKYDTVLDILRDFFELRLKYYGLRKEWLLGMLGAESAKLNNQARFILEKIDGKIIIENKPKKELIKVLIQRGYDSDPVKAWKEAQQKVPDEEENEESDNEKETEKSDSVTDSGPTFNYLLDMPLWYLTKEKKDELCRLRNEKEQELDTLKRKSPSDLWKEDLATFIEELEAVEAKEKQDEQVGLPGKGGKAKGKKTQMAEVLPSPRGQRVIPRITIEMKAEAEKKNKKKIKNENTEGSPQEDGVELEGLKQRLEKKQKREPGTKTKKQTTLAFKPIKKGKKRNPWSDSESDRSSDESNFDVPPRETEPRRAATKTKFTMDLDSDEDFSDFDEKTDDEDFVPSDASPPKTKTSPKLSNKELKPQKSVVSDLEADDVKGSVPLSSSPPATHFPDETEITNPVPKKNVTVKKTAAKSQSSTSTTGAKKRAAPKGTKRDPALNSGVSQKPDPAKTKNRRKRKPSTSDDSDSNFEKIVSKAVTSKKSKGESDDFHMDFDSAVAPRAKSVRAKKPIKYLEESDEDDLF

NC(=O)c1cccnc1
inhibition [1]: Active

CN1CCN(C(=O)c2cc3c(NCCN)c4c(c(NCCN)c3o2)C(=O)c2ccccc2C4=O)CC1
IC50 (CCRF-CEM): 25 µM | IC50 (HeLa): 61.3 µM | IC50 [2]: 3.1 µM | IC50 (K562 [3]): 25.2 µM | IC50 [4]: > 100 µM | inhibition [5]: inactive | Activity (AGS [6]): inactive | Activity (AGS [7]): inactive | Activity (AGS [8]): inactive | Activity (AGS [9]): inactive | Activity (AGS [10]): inactive | Activity (AGS [11]): Active | Activity (AGS [12]): Active | Activity (AGS [13]): inactive | Ratio IC50 (K562 [14]): >4 | inhibition [15]: inactive | Activity (AGS [16]): inactive | IC50 (L1210): 26.1 µM

COc1cccc2c1C(=O)c1c(O)c3c(c(O)c1C2=O)C[C@@](O)(C(=O)CO)C[C@@H]3O[C@H]1C[C@H](N)[C@H](O)[C@H](C)O1 [DOXORUBICIN]
IC50 (CCRF-CEM): 0.06 µM | IC50 [2]: 0.11 µM | IC50 (K562 [3]): 0.12 µM | IC50 [4]: 9.75 µM | Drug uptake [17]: Not Active | Drug uptake (K562 [18]): Active | Drug uptake [19]: Not Active | Activity (AGS [20]): Active | IC50 (L1210): 0.37 µM

N=C(N)NCCNc1c2c(c(NCCNC(=N)N)c3occc13)C(=O)c1ccccc1C2=O
IC50 (CCRF-CEM): 9.02 µM | IC50 (HeLa): 3.27 µM | IC50 [2]: 1.02 µM | IC50 (K562 [3]): 1.65 µM | IC50 [4]: 6.53 µM | inhibition [21]: Active | inhibition [22]: Active | Activity (AGS [6]): inactive | Activity (AGS [23]): 1% | Activity (AGS [7]): 1.5% | Activity (AGS [24]): 4.2% | Activity (AGS [8]): 3% | Activity (AGS [25]): 8.6% | Activity (AGS [9]): 10.5% | viability at 5 µM (AGS [26]): 86.3% | viability at 10 µM (AGS [10]; read-out: Activity): 84.9% | Activity (AGS [11]): inactive | Activity (AGS [27]): Not Active | Activity (AGS [28]): inactive | Activity (AGS [12]): inactive | Activity (AGS [29]): Active | Ratio IC50 (K562 [14]): 3.98 | inhibition [15]: inactive | Activity (AGS [30]): inactive | Activity (AGS [31]): inactive | Activity (AGS [16]): inactive | IC50 (L1210): 5.54 µM | inhibition [32]: Active

CN1CCN(C(=O)c2cc3c(NCCNC(=N)N)c4c(c(NCCNC(=N)N)c3o2)C(=O)c2ccccc2C4=O)CC1
IC50 (CCRF-CEM): 97.7 µM | IC50 (HeLa): 38.4 µM | IC50 [2]: 4.5 µM | IC50 (K562 [3]): 49.5 µM | IC50 [4]: > 100 µM | inhibition [21]: Active | inhibition [22]: Active | Activity (AGS [6]): inactive | Activity (AGS [7]): inactive | Activity (AGS [8]): inactive | Activity (AGS [9]): inactive | Activity (AGS [10]): inactive | Activity (AGS [11]): inactive | Activity (AGS [27]): Not Active | Activity (AGS [28]): inactive | Activity (AGS [12]): inactive | Ratio IC50 (K562 [14]): >2 | Activity (AGS [30]): inactive | Activity (AGS [31]): inactive | Activity (AGS [16]): inactive | IC50 (L1210): 79.3 µM
